Laboratory results: ChEMBL document CHEMBL1208682, “New quinoline derivatives: synthesis and investigation of antibacterial and antituberculosis properties” (2010)
≈ marks a conversion by molar mass, not a printed value.

Columns and labels:
Assay type in all cases: functional
[1] = tested on: Pseudomonas aeruginosa; assay: Antibacterial activity against Pseudomonas aeruginosa ATCC 27853 after 3 to 4 days by serial plate dilution method; conditions: for MIC: Pseudomonas aeruginosa, ATCC 27853
[2] = tested on: Klebsiella pneumoniae; assay: Antibacterial activity against recultured Klebsiella pneumoniae after 3 to 4 days by serial plate dilution method; conditions: for MIC: Klebsiella pneumoniae
[3] = tested on: Staphylococcus aureus; assay: Antibacterial activity against Staphylococcus aureus ATCC 25923 after 3 to 4 days by serial plate dilution method; conditions: for MIC: Staphylococcus aureus, ATCC 25923
[4] = tested on: Escherichia coli; assay: Antibacterial activity against Escherichia coli ATCC 25922 after 3 to 4 days by serial plate dilution method; conditions: for MIC: Escherichia coli, ATCC 25922
[5] = tested on: Mycobacterium tuberculosis; assay: Antituberculosis activity against Mycobacterium tuberculosis H37Rv ATCC 27294 after 7 days using resazurin dye by broth microdilution assay; conditions: H37Rv ATCC 27294, 168 h
How it was run: (§1)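 M. tuberculosis H37Rv grown in Middlebrook 7H9 with 10% OADC and 0.5% glycerol, adjusted to McFarland 1.0. Compounds were dissolved in DMF as stocks and tested at final levels of 1.56, 3.12, 6.25, 12.5, 25 and 50 in 96-well REMA. Controls were DMF-only, growth, rifampicin and isoniazid. After 7 days at 37 °C, 0.01% resazurin was added for 24 h and the colour change read.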

[6] = tested on: Mycobacterium tuberculosis; assay: Antituberculosis activity against Mycobacterium tuberculosis at MIC concentration after 7 days using resazurin dye by broth microdilution assay; how it was run: as §1

| Compound | diameter of the inhibition zone (DIZ) [1] [mm] | MIC [1] [µg/mL] | diameter of the inhibition zone (DIZ) [2] [mm] | MIC [2] [µg/mL] | diameter of the inhibition zone (DIZ) [3] [mm] | MIC [3] [µg/mL] | diameter of the inhibition zone (DIZ) [4] [mm] | MIC [4] [µg/mL] | MIC [5] [µM] | inhibition (INH) [6] [%] |
| --- | --- | --- | --- | --- | --- | --- | --- | --- | --- | --- |
| Oc1cc(F)ccc1/C=N/Nc1cc(C(F)(F)F)nc2c(C(F)(F)F)cccc12 | 12 | 12.5 (≈ 30 µM) | 13 | 12.5 (≈ 30 µM) | 13 | 12.5 (≈ 30 µM) | 22 | 6.25 (≈ 15 µM) | > 50 |  |
| FC(F)C(F)(F)Oc1cccc(/C=N/Nc2cc(C(F)(F)F)nc3c(C(F)(F)F)cccc23)c1 | 26 | 6.25 (≈ 12.5 µM) | 18 | 6.25 (≈ 12.5 µM) | 22 | 6.25 (≈ 12.5 µM) | 21 | 6.25 (≈ 12.5 µM) | 12.5 (≈ 6.24 µg/mL) | <90 |
| COc1ccc(/C=N/Nc2cc(C(F)(F)F)nc3c(C(F)(F)F)cccc23)cc1O | 15 | 12.5 (≈ 29.1 µM) | 12 | 12.5 (≈ 29.1 µM) | 14 | 12.5 (≈ 29.1 µM) | 13 | 12.5 (≈ 29.1 µM) | 12.5 (≈ 5.37 µg/mL) | <90 |
| COc1ccc(/C=N/Nc2cc(C(F)(F)F)nc3c(C(F)(F)F)cccc23)c(F)c1 | 24 | 6.25 (≈ 14.5 µM) | 22 | 6.25 (≈ 14.5 µM) | 23 | 6.25 (≈ 14.5 µM) | 25 | 6.25 (≈ 14.5 µM) | 6.25 (≈ 2.7 µg/mL) | 95 |
| FC(F)(F)c1cc(N/N=C/c2cccs2)c2cccc(C(F)(F)F)c2n1 | <10 | 50 (≈ 128 µM) | <10 | 50 (≈ 128 µM) | <10 | 50 (≈ 128 µM) | <10 | 50 (≈ 128 µM) | > 50 |  |
| FC(F)(F)c1cc(N/N=C/c2cccnc2)c2cccc(C(F)(F)F)c2n1 | 25 | 6.25 (≈ 16.3 µM) | 20 | 6.25 (≈ 16.3 µM) | 22 | 6.25 (≈ 16.3 µM) | 24 | 6.25 (≈ 16.3 µM) | 12.5 (≈ 4.8 µg/mL) | <90 |
| FC(F)(F)c1cc(N/N=C/C2CCCCC2)c2cccc(C(F)(F)F)c2n1 | 23 | 6.25 (≈ 16.1 µM) | 19 | 6.25 (≈ 16.1 µM) | 24 | 6.25 (≈ 16.1 µM) | 25 | 6.25 (≈ 16.1 µM) | 6.25 (≈ 2.43 µg/mL) | 95 |
| FC(F)(F)Oc1cccc(/C=N/Nc2cc(C(F)(F)F)nc3c(C(F)(F)F)cccc23)c1 | 26 | 6.25 (≈ 13.4 µM) | 20 | 6.25 (≈ 13.4 µM) | 21 | 6.25 (≈ 13.4 µM) | 24 | 6.25 (≈ 13.4 µM) | 12.5 (≈ 5.84 µg/mL) | <90 |
| CCCCCCC/C=N/Nc1cc(C(F)(F)F)nc2c(C(F)(F)F)cccc12 | 14 | 12.5 (≈ 30.8 µM) | 12 | 12.5 (≈ 30.8 µM) | 12 | 12.5 (≈ 30.8 µM) | 24 | 6.25 (≈ 15.4 µM) | 6.25 (≈ 2.53 µg/mL) | 95 |
| FC(F)(F)c1cc(N/N=C/c2cocc2Br)c2cccc(C(F)(F)F)c2n1 | <10 | 50 (≈ 111 µM) | <10 | 50 (≈ 111 µM) | <10 | 50 (≈ 111 µM) | <10 | 50 (≈ 111 µM) | > 50 |  |
| FC(F)(F)c1cc(N/N=C/c2c[nH]cn2)c2cccc(C(F)(F)F)c2n1 | 23 | 6.25 (≈ 16.7 µM) | 18 | 6.25 (≈ 16.7 µM) | 24 | 6.25 (≈ 16.7 µM) | 25 | 6.25 (≈ 16.7 µM) | 3.12 (≈ 1.16 µg/mL) | 99 |
| Cn1cc(Cl)c(/C=N/Nc2cc(C(F)(F)F)nc3c(C(F)(F)F)cccc23)n1 | 28 | 6.25 (≈ 14.8 µM) | 18 | 6.25 (≈ 14.8 µM) | 22 | 6.25 (≈ 14.8 µM) | 24 | 6.25 (≈ 14.8 µM) | 6.25 (≈ 2.64 µg/mL) | 95 |
| FC(F)(F)c1cc(N/N=C/c2ccc3c(c2)CCO3)c2cccc(C(F)(F)F)c2n1 | 15 | 12.5 (≈ 29.4 µM) | 12 | 12.5 (≈ 29.4 µM) | 14 | 12.5 (≈ 29.4 µM) | 21 | 6.25 (≈ 14.7 µM) | 25 (≈ 10.6 µg/mL) |  |
| CC(=O)OCc1ccc(/C=N/Nc2cc(C(F)(F)F)nc3c(C(F)(F)F)cccc23)o1 | 14 | 12.5 (≈ 28.1 µM) | 11 | 12.5 (≈ 28.1 µM) | 10 | 12.5 (≈ 28.1 µM) | 20 | 6.25 (≈ 14 µM) | > 50 |  |
| COc1ccc2[nH]cc(/C=N/Nc3cc(C(F)(F)F)nc4c(C(F)(F)F)cccc34)c2c1 | 25 | 6.25 (≈ 13.8 µM) | 20 | 6.25 (≈ 13.8 µM) | 22 | 6.25 (≈ 13.8 µM) | 23 | 6.25 (≈ 13.8 µM) | 25 (≈ 11.3 µg/mL) |  |
| N#Cc1cccc(NC(=O)NNc2cc(C(F)(F)F)nc3c(C(F)(F)F)cccc23)c1 | <10 | 50 (≈ 114 µM) | <10 | 50 (≈ 114 µM) | <10 | 50 (≈ 114 µM) | <10 | 50 (≈ 114 µM) | 25 (≈ 11 µg/mL) |  |
| CCCCCNC(=O)NNc1cc(C(F)(F)F)nc2c(C(F)(F)F)cccc12 | 14 | 12.5 (≈ 30.6 µM) | <10 | 50 (≈ 122 µM) | 10 | 12.5 (≈ 30.6 µM) | 10 | 12.5 (≈ 30.6 µM) | 25 (≈ 10.2 µg/mL) |  |
| Fc1ccccc1NC(=S)NNc1cc(C(F)(F)F)nc2c(C(F)(F)F)cccc12 | <10 | 50 (≈ 112 µM) | <10 | 50 (≈ 112 µM) | <10 | 50 (≈ 112 µM) | <10 | 50 (≈ 112 µM) | > 50 |  |
| COCCNC(=S)NNc1cc(C(F)(F)F)nc2c(C(F)(F)F)cccc12 | 12 | 12.5 (≈ 30.3 µM) | <10 | 50 (≈ 121 µM) | 11 | 12.5 (≈ 30.3 µM) | 10 | 12.5 (≈ 30.3 µM) | 25 (≈ 10.3 µg/mL) |  |
| CC1=NN(c2cc(C(F)(F)F)nc3c(C(F)(F)F)cccc23)C(=O)C1 | 25 | 6.25 (≈ 17.3 µM) | 20 | 6.25 (≈ 17.3 µM) | 24 | 6.25 (≈ 17.3 µM) | 22 | 6.25 (≈ 17.3 µM) |  |  |
| O=C1CC(CCc2ccc3c(c2)OCO3)=NN1c1cc(C(F)(F)F)nc2c(C(F)(F)F)cccc12 | 24 | 6.25 (≈ 12.6 µM) | 22 | 6.25 (≈ 12.6 µM) | 22 | 6.25 (≈ 12.6 µM) | 21 | 6.25 (≈ 12.6 µM) |  |  |
| O=C1CC(c2ccccc2)=NN1c1cc(C(F)(F)F)nc2c(C(F)(F)F)cccc12 | 12 | 12.5 (≈ 29.5 µM) | 10 | 12.5 (≈ 29.5 µM) | 18 | 6.25 (≈ 14.8 µM) | 10 | 12.5 (≈ 29.5 µM) |  |  |
| O=C1CC(c2ccncc2)=NN1c1cc(C(F)(F)F)nc2c(C(F)(F)F)cccc12 | 12 | 12.5 (≈ 29.5 µM) | 10 | 12.5 (≈ 29.5 µM) | 20 | 6.25 (≈ 14.7 µM) | 10 | 12.5 (≈ 29.5 µM) |  |  |
| O=C(O)c1cn(C2CC2)c2cc(N3CCNCC3)c(F)cc2c1=O [CIPROFLOXACIN] | 31 |  | 24 | 3.12 (≈ 9.42 µM) | 26 |  | 28 |  |  |  |
| NNC(=O)c1ccncc1 [ISONIAZID] |  |  |  |  |  |  |  |  | 1.5 (≈ 0.206 µg/mL) | 95 |
| CO[C@H]1/C=C/O[C@@]2(C)Oc3c(C)c(O)c4c(O)c(c(/C=N/N5CCN(C)CC5)c(O)c4c3C2=O)NC(=O)/C(C)=C\C=C\[C@H](C)[C@H](O)[C@@H](C)[C@@H](O)[C@@H](C)[C@H](OC(C)=O)[C@@H]1C [RIFAMPIN] |  |  |  |  |  |  |  |  | 0.5 (≈ 0.411 µg/mL) | 99 |
